Reference: ChEMBL document CHEMBL2380256, “Discovery of novel Jak2-Stat pathway inhibitors with extended residence time on target” (Bioorg Med Chem Lett, 2013)
pIC50: −log10 of the molar value. Calls of active or inactive are those of the source. No cut-off for these calls is given here.

Legend:
Homo sapiens = organism: Homo sapiens; test: Free drug level in human; type: ADME, organism-based; conditions: in vivo
[1] = Total plasma concentration in nude mouse allografted with mouse Ba/F3 cells expressing JAK2 TEL domain administered as po qd measured at 6 hrs; type: ADME, organism-based, BaF3
In short: (§1)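 Female nude mice implanted intravenously with Ba/F3 TEL-JAK2 cells on day 0 and dosed orally on day 10. Total plasma drug concentration was measured at the stated times post-dose, averaged over n = 3 per dose and time point.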

[2] = Total plasma concentration in nude mouse allografted with mouse Ba/F3 cells expressing JAK2 TEL domain administered as po qd measured at 2 hrs; type: ADME, organism-based, BaF3; in short: as §1
[3] = Intrinsic clearance in rat liver microsomes; type: ADME, Microsome; conditions: read-out: CLH
Mus musculus [4] = test: In vivo inhibition of JAK2 TEL domain (unknown origin) transfected in mouse Ba/F3 cells allografted in nude mouse assessed as inhibition of STAT5 phosphorylation at 10 mg/kg, po qd at 2 hrs relative to vehicle-treated control; type: functional; conditions: BaF3, 2 h
In short: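 Female nude mice implanted intravenously with Ba/F3 TEL-JAK2 cells on day 0 and given a single oral dose on day 10. pStat5 was measured at the stated times post-dose. % inhibition was scaled between vehicle and a control inhibitor as maximum and minimum, with n = 3 per dose and time point, reported as mean ±SD.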

[5] = Growth inhibition of mouse BA/F3 cells transfected with JAK3 TEL domain after 24 hrs by Alamar Blue assay; type: functional, cell-based; conditions: BaF3, 24 h, read-out: GI50
[6] = Growth inhibition of mouse BA/F3 cells transfected with JAK2 TEL domain after 24 hrs by Alamar Blue assay; type: functional; conditions: BaF3, 24 h
[7] = target: T1, Tyrosine-protein kinase JAK3 (Homo sapiens, UniProt P52333); test: Inhibition of JAK3 (unknown origin) using biotinylated poly-EY peptide as substrate after 60 mins by HTRF assay
T1 sequence (P52333 whole entry): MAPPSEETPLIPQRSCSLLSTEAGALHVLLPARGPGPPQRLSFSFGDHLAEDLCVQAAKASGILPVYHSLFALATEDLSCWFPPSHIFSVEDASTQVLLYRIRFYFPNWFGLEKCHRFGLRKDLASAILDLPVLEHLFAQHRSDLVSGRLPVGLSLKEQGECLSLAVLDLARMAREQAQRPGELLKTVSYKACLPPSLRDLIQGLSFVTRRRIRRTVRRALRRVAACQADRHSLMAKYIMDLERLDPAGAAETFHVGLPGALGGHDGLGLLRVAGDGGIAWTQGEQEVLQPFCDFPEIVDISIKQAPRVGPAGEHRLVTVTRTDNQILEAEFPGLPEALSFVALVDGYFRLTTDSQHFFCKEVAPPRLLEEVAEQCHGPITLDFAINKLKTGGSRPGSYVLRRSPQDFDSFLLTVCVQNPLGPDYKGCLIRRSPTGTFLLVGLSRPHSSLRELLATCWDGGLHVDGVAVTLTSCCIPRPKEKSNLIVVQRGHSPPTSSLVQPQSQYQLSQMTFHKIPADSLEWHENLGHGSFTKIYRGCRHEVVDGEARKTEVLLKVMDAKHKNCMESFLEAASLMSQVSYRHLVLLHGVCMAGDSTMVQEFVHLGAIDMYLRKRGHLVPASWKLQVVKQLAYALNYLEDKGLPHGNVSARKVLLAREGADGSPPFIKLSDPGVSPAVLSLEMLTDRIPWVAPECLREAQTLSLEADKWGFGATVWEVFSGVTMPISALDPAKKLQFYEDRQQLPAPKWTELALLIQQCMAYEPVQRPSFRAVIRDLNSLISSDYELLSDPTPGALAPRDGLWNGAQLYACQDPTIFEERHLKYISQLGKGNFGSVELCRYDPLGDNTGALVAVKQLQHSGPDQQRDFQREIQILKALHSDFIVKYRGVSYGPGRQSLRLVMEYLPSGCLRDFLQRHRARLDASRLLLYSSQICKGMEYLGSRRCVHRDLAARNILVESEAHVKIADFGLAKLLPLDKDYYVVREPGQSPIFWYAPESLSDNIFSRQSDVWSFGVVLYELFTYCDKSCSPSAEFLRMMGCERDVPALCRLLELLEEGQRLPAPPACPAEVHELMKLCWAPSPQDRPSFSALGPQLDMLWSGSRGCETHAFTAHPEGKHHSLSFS

[8] = target: Tyrosine-protein kinase JAK2 (Homo sapiens, UniProt O60674); test: Inhibition of JAK2 (unknown origin) using biotinylated TYK2 peptide as substrate after 60 mins
Mus musculus [9] = organism: Mus musculus; conditions: BaF3, 10 mg/kg

Sequence of Tyrosine-protein kinase JAK2 (O60674 whole entry): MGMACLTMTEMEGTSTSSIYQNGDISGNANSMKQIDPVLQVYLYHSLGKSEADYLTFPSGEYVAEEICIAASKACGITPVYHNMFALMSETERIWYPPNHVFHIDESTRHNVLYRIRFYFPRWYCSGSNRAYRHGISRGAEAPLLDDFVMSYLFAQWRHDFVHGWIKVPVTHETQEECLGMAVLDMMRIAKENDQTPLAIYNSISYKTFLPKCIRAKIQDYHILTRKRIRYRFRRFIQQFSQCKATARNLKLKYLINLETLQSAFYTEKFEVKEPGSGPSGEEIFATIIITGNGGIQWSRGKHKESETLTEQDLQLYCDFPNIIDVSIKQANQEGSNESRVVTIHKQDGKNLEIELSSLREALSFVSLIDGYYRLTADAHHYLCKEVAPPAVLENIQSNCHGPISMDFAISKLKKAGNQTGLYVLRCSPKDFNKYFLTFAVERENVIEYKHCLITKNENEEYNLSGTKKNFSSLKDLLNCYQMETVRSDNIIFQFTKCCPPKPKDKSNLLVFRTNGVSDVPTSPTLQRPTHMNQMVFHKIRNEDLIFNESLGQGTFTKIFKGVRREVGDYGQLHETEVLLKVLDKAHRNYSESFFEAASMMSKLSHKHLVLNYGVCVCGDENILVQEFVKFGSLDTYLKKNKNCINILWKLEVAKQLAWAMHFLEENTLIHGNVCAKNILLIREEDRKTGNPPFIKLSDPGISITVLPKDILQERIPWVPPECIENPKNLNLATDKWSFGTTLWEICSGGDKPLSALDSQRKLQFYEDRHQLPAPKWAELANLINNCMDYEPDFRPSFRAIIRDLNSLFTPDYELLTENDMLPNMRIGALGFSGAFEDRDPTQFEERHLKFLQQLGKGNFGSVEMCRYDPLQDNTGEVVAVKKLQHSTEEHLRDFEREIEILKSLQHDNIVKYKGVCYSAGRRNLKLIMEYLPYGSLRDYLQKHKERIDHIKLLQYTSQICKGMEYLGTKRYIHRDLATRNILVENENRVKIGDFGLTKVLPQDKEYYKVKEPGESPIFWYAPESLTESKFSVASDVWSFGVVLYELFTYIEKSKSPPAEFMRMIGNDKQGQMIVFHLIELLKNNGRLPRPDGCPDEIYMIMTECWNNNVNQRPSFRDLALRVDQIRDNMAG

- Drug uptake(free) (Homo sapiens): 3%
- concentration at 6 h [1]: 185 ng/mL
- concentration at 2 h [2]: 463 ng/mL
- microsomal CLint [3]: 82 µL/min/mg
- pIC50 [7]: 4.79
- pIC50 [8]: 7.70
SMILES: Cc1cnc(Nc2nc(N[C@@H](C)c3ncc(F)cn3)c(F)c(N3CCOCC3)n2)s1
- inhibition in vivo at 10 mg/kg (Mus musculus [4]): 50%
- GI50 [5]: 2700 nM
- GI50 [6]: 30 nM
- inhibition (Mus musculus [9]): inactive
